For experiment [1], the target named is T1, Monoglyceride lipase (Homo sapiens) (UniProt Q99685).
T1 sequence (whole entry): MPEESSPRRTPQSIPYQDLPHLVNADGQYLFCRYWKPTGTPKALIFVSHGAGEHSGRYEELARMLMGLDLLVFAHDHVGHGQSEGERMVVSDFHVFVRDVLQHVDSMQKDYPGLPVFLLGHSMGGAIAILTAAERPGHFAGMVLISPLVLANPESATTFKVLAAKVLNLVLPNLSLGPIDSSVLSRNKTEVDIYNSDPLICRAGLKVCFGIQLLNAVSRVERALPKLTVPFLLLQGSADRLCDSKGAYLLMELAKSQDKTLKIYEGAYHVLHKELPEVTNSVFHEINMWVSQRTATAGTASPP
The experiment in a line: Inhibition of human recombinant MGL at 100 uM. Summed up: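 Human recombinant MGL as enzyme source with 2-AG as substrate. Single-concentration screen at 100 µM, expressed as percent inhibition. Mean of two independent experiments, each performed in duplicate.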

The target of experiment [2] is T2, Fatty-acid amide hydrolase 1 (Rattus norvegicus, UniProt P97612).
T2 sequence (P97612 whole entry): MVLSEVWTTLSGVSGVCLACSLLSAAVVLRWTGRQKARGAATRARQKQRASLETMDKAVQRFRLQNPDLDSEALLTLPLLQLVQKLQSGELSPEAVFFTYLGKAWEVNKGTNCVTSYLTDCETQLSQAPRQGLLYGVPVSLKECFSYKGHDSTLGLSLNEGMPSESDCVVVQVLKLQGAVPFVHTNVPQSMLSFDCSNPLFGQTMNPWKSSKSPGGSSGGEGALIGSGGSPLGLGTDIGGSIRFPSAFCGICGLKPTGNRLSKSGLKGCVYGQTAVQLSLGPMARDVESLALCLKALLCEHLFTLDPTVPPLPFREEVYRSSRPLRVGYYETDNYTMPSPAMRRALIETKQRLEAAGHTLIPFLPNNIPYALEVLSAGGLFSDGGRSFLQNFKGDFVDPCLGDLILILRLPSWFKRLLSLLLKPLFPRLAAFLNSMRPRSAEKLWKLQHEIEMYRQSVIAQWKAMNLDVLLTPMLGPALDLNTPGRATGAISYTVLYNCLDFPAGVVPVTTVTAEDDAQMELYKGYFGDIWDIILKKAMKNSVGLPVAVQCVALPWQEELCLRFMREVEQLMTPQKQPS
The experiment in a line: Inhibition of Wistar rat brain FAAH assessed as [3H]arachidonoylethanolamide hydrolysis.

A further experiment concerns the target T3, Monoglyceride lipase (Homo sapiens, UniProt Q99685).
T3 sequence (Q99685 whole entry): T1 sequence (whole entry)
Description: Inhibition of human recombinant MGL.

The target of experiment [3] is T1, Monoglyceride lipase (Homo sapiens). The experiment in a line: Inhibition of human recombinant MGL assessed as residual enzyme activity at 1 mM.

This is an account of results in ChEMBL document CHEMBL1140204, “Discovery of boronic acids as novel and potent inhibitors of fatty acid amide hydrolase” (J Med Chem, 2008).

Calls of active or inactive are those of the source. The calls are words filed in the database; no cut-off is given here.

In the case of `O=[N+]([O-])c1ccc(B(O)O)cc1`, the inhibition in experiment [1] turned out to be 43%. The IC50 in experiment [2] was 0.21 µM.
In the same order, the values of `OB(O)c1ccc(F)cc1` are 3% and 1.5 µM.
`OB(O)/C=C/c1ccc(-c2ccccc2)cc1`: in experiment [2], the IC50 was found to be 0.014 µM.
Turning to `OB(O)c1cc2ccccc2s1`, the IC50 in experiment [2] amounted to 0.15 µM; on Monoglyceride lipase, 32 µM.
Consider `OB(O)c1ccccc1-c1ccccc1`, for which, in experiment [1], the inhibition is 2%. Besides, in experiment [2], the 50% inhibitory concentration (IC50) was 110 µM.
Consider `OB(O)c1cccc(-c2ccccc2)c1`, for which the IC50 in experiment [2] is 0.13 µM.
`OB(O)c1cccc(C(F)(F)F)c1`: the IC50 worked out at 0.08 µM in experiment [2] and 38 µM at Monoglyceride lipase.
`N#Cc1ccc(B(O)O)cc1`: in experiment [1], the inhibition came to 36%. In experiment [2], the IC50 stood at 0.29 µM.
In the same order, the values of `CCOC(=O)c1cccc(B(O)O)c1` are 34% and 0.12 µM.
Turning to `COc1cccc(B(O)O)c1`, in experiment [1], the inhibition amounted to 7%.
On to `OB(O)c1ccc(C(F)(F)F)cc1`, for which the IC50 in experiment [2] was found to be 0.036 µM.
Regarding `OB(O)c1cc2ccccc2o1`, the Activity in experiment [3] was 8.4%. The IC50 in experiment [2] was determined as 0.33 µM; on Monoglyceride lipase it was 100 µM.
Consider `N#Cc1cccc(B(O)O)c1`, for which the inhibition in experiment [1] is 21%. Also, the IC50 in experiment [2] worked out at 1.6 µM.
Regarding `OB(O)c1ccc(-c2ccccc2)cc1` [BIPHENYLBORONIC ACID], the half-inhibitory concentration (IC50) in experiment [2] was determined as 0.021 µM.
For the molecule `OB(O)c1ccccc1F`, the inhibition in experiment [1] was determined as 13%. Further, the IC50 in experiment [2] turned out to be 0.71 µM.
For `COc1ccc(B(O)O)cc1`, in experiment [1], the inhibition stood at 11%. Further, the concentration for half-maximal inhibition (IC50) in experiment [2] was determined as 2 µM.
In the same order, the values of `OB(O)c1ccccc1C(F)(F)F` are 20% and 68 µM.
Take `CCCCCCCCCc1ccc(B(O)O)cc1`: the figures for the IC50 (in experiment [2]; at Monoglyceride lipase) were 0.0091 µM and 7.9 µM, respectively.
With `OB(O)c1ccc(F)nc1`, in experiment [1], the inhibition was determined as 2%. Also, the IC50 in experiment [2] worked out at 10 µM.
Take `OB(O)c1ccccc1` [PHENYLBORONIC ACID]: the result in experiment [1] was inactive. For the same molecule, the IC50 in experiment [2] turned out to be 2.6 µM.
Turning to `COc1ccccc1B(O)O`, the inhibition in experiment [1] is 11%. In addition, in experiment [2], the IC50 stood at 13 µM.

A word on the inhibition: it is the drop in the measured response relative to a control, in per cent. One may read the IC50 as the concentration that gives 50% inhibition.
